From paper PMC7347020 (Science (New York, N.Y.), 2020)
Where two headings read alike, the source gives them in different places. Blank lines part the entries; values can stand above or below the molecule they belong to.

How the values were obtained:
CATΔHD [1] = conditions: cited from earlier work
PARP-1 [2] = biological target: T1, PARP-1 (Homo sapiens, UniProt P09874); assay: Classification of PARPi by allosteric effects; conditions: based on HXMS and DNA binding studies
PARP-1 [3] = biological target: T1, PARP-1; assay: FP DNA binding affinity of PARP-1 for SSB-DNA
WT PARP-1 = WT PARP-1 (Homo sapiens, UniProt P09874); assay: FP DNA competition; format: binding; conditions: WT PARP-1, with or without inhibitor
[4] = tested on: MMS-treated CAPAN-1 cells; conditions: cited from earlier work
PARP-1 [5] = biological target: T1, PARP-1; assay: SPR dissociation kinetics of PARP-1 from SSB-DNA; format: binding
PARP-1 [6] = biological target: T1, PARP-1; assay: HXMS of WT PARP-1/SSB-DNA complex; conditions: PARP-1/SSB-DNA complex with versus without inhibitor
CATΔHD [7] = assay: DSF thermal stability, CATΔHD; format: binding
Method in brief: (§1)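 Protein melting temperature was measured by differential scanning fluorimetry with and without test compound. ΔTM was taken as TM with compound minus TM without compound.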

PARP-1 CAT = PARP-1 CAT (Homo sapiens, UniProt P09874); assay: DSF thermal stability, CAT domain; format: binding
Method in brief: as §1

PARP-1 W318R [8] = biological target: T2, PARP-1 W318R (Homo sapiens, UniProt P09874, W318R); assay: FP DNA competition, W318R mutant; format: binding
Method in brief: (§2)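 Fluorescence polarization competition used FAM-labeled SSB-DNA bound by the PARP-1 variant, challenged with unlabeled SSB-DNA, with or without test compound.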

PARP-1 W318R [9] = biological target: T2, PARP-1 W318R; assay: HXMS of PARP-1 W318R/SSB-DNA; conditions: W318R mutant
PARP-1 [10] = biological target: T1, PARP-1; conditions: cited from earlier work
PARP-1 D766/770A [11] = biological target: T3, PARP-1 D766/770A (Homo sapiens, UniProt P09874, D766A/D770A); assay: FP DNA competition, D766/770A mutant; format: binding
Method in brief: as §2

PARP-1 R591C [12] = biological target: T4, PARP-1 R591C (Homo sapiens, UniProt P09874, R591C); assay: HXMS of PARP-1 R591C/SSB-DNA; conditions: R591C mutant
PARP-1 D766/770A [13] = biological target: T3, PARP-1 D766/770A; assay: HXMS of PARP-1 D766/770A/SSB-DNA; conditions: D766/770A mutant
Method in brief: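 PARP-1 (2.6 μM) was mixed with SSB-DNA (5 μM) and, where applicable, inhibitor (5.2 μM). Deuterium on-exchange ran at RT in 10 mM HEPES pD 7.0, 150 mM NaCl (final 75% D2O). Samples were quenched in ice-cold buffer, frozen in liquid nitrogen, pepsin-digested, separated on C18 and analysed by electrospray MS for per-peptide deuteration.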

PARP-1 R591C [14] = biological target: T4, PARP-1 R591C; assay: FP DNA competition, R591C mutant; format: binding
Method in brief: as §2

[15] = tested on: ADP-ribosylation activity in cells; assay: Measurement of PAR in cells; format: cell-based; conditions: 0.01, 0.1, 1 and 10 μM, 0.01% MMS
Method in brief: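 Cells were co-treated with test compound and 0.01% MMS. Cellular poly(ADP-ribose) was detected by western blot with an anti-pan-ADP-ribose binding reagent.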

[16] = tested on: parental or PARP-1−/− cells; assay: Survival assay, parental or PARP-1−/− cells; format: cell-based; conditions: low concentrations; parental versus PARP-1−/−
[17] = tested on: SUM149PT-BRCA1mut and SUM149PT-BRCA1rev cells; assay: Cell survival assay, SUM149PT-BRCA1mut versus SUM149PT-BRCA1rev; format: cell-based
[18] = tested on: MMS-treated CAPAN-1 cells; assay: Chromatin fractionation assay; format: cell-based; conditions: 1, 10 and 25 μM, 0.01% MMS
Method in brief: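 Chromatin fractionation measured chromatin-bound PARP-1 in cells exposed to 0.01% MMS, with or without test compound.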

CAPAN-1 cells = assay: Cell survival assay, CAPAN-1; format: cell-based; conditions: cell survival experiment
[19] = tested on: CAL51 PARP-1−/− cells transfected with PARP-1-GFP; assay: Microirradiation assay, PARP-1-GFP residence at DNA damage sites; format: cell-based
PARP-1 [20] = biological target: T1, PARP-1; assay: PARP-1 catalytic inhibition; format: biochemical; conditions: catalytic inhibitory potency; not shown

T3 sequence (P09874 whole entry D766A/D770A): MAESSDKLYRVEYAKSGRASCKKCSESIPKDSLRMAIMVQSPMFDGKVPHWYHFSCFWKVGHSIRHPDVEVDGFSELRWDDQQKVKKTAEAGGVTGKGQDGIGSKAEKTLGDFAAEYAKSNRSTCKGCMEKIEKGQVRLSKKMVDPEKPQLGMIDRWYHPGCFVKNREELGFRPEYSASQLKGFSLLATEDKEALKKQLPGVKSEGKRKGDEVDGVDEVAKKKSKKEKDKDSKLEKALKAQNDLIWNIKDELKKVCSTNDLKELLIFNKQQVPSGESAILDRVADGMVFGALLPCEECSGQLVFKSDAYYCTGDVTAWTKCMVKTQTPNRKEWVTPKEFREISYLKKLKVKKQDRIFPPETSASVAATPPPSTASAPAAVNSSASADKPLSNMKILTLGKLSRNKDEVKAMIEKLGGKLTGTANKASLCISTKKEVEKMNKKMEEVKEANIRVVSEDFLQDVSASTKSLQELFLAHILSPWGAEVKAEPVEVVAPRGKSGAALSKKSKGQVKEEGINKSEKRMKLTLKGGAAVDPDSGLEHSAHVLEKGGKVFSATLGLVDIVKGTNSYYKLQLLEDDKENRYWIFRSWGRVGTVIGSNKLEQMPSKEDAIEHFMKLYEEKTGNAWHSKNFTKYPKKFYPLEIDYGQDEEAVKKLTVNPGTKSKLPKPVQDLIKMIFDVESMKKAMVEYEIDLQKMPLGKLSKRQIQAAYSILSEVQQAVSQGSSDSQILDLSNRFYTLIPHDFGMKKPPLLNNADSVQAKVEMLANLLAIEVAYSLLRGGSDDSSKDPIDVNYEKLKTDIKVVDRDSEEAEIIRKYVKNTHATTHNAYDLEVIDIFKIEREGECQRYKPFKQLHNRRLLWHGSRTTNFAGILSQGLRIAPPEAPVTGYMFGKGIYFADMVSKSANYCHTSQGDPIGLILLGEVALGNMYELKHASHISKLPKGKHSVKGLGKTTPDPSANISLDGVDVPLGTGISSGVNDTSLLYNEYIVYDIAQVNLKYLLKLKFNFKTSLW
Sequence of WT PARP-1 (P09874 whole entry): as the sequence (P09874 whole entry D766A/D770A) above, with A766D, A770D counted along it
T1 sequence (P09874 whole entry): as the sequence (P09874 whole entry D766A/D770A) above, with A766D, A770D counted along it
T4 sequence (P09874 whole entry R591C): as the sequence (P09874 whole entry D766A/D770A) above, with R591C, A766D, A770D counted along it
T2 sequence (P09874 whole entry W318R): as the sequence (P09874 whole entry D766A/D770A) above, with W318R, A766D, A770D counted along it
Sequence of PARP-1 CAT (P09874 661-1014 limits assumed): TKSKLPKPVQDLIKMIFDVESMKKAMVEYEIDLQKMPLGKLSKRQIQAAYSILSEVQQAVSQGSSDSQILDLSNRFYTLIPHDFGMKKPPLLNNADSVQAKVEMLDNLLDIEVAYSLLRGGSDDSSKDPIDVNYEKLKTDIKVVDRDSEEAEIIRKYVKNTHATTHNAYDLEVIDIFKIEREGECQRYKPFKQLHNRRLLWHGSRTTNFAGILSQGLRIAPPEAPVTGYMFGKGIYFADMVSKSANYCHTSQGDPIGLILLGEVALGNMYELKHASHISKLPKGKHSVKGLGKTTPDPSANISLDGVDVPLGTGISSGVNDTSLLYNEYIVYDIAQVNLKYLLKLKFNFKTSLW

Compound: NC(=O)c1ccc[n+]([C@@H]2O[C@H](COP(=O)([O-])OP(=O)(O)OC[C@H]3O[C@@H](n4cnc5c(N)ncnc54)[C@H](O)[C@@H]3O)[C@@H](O)[C@H]2O)c1 [NAD^+]
binding to CAT versus CATΔHD (CATΔHD [1]): only bind to CATΔHD

Compound: NC(=O)c1cccc([C@@H]2O[C@H](COP(=O)(O)OP(=O)(O)OC[C@H]3O[C@@H](n4cnc5c(N)ncnc54)[C@H](O)[C@@H]3O)[C@@H](O)[C@H]2O)c1 [BAD, benzamide adenine dinucleotide]
PARPi type by allosteric effect (PARP-1 [2]): Type I
binding to CAT versus CATΔHD (CATΔHD [1]): only bind to CATΔHD

Compound: C[C@]1(c2nc3c(C(N)=O)cccc3[nH]2)CCCN1 [veliparib]
decrease in PARP-1 SSB DNA binding affinity (PARP-1 [3]): 3–5 fold
PARP-1 retention on SSB-DNA (WT PARP-1): not significant
PARP-1 trapping in cells ([4]; chromatin fractionation): poor PARP-1 trapper
PARPi type by allosteric effect (PARP-1 [2]): Type III
influence on dissociation (kd) of PARP-1 from a DNA break (in words) (PARP-1 [5]): slightly accelerated release
allosteric effect on PARP-1 (HX changes) (PARP-1 [6]): stronger allosteric effects to the HD

Compound: CNCc1ccc(-c2[nH]c3cc(F)cc4c3c2CCNC4=O)cc1 [rucaparib]
decrease in PARP-1 SSB DNA binding affinity (PARP-1 [3]): 3–5 fold
PARPi type by allosteric effect (PARP-1 [2]): Type III
influence on dissociation (kd) of PARP-1 from a DNA break (in words) (PARP-1 [5]): slightly accelerated release
allosteric effect on PARP-1 (HX changes) (PARP-1 [6]): stronger allosteric effects to the HD

Compound: NC(=O)c1cccc2cn(-c3ccc([C@@H]4CCCNC4)cc3)nc12 [niraparib]
decrease in PARP-1 SSB DNA binding affinity (PARP-1 [3]): 3–5 fold
PARPi type by allosteric effect (PARP-1 [2]): Type III
influence on dissociation (kd) of PARP-1 from a DNA break (in words) (PARP-1 [5]): slightly accelerated release
allosteric effect on PARP-1 (HX changes) (PARP-1 [6]): stronger allosteric effects to the HD

Compound: Cn1ncnc1[C@H]1c2n[nH]c(=O)c3cc(F)cc(c23)N[C@@H]1c1ccc(F)cc1 [talazoparib]
PARP-1 trapping in cells [4]: most efficient trapper of the clinical inhibitors

The next lines start with results.

binding to CATΔHD (CATΔHD [7]): bound
binding to PARP-1 CAT (PARP-1 CAT): bound
PARP-1 retention on SSB-DNA (PARP-1 W318R [8]): unaffected
PARPi type by allosteric effect (PARP-1 [2]): Type I
PARP-1 release from / retention on a DNA break (PARP-1 D766/770A [11]): insensitive
influence on dissociation (kd) of PARP-1 from a DNA break (in words) (PARP-1 [5]): markedly slowed release from DNA
allosteric effect on PARP-1 (HX changes) (PARP-1 D766/770A [13]): no longer influenced PARP-1 allostery
PARP-1 retention on SSB-DNA (PARP-1 R591C [14]): unaffected
Compound: Nc1ncnc2c1ncn2[C@@H]1O[C@H](C(=O)N2CCN(CC(=O)Nc3cccc4c3CNC4=O)CC2)[C@@H](O)[C@H]1O [EB-47]
influence on PARP-1 SSB DNA binding affinity (in words) (PARP-1 [3]): large increase in SSB DNA binding affinity
PARP-1 retention on SSB-DNA (WT PARP-1): increased the retention of WT PARP-1 on DNA
allosteric effect on PARP-1 (HX changes) (PARP-1 W318R [9]): destabilization of the αB and αF helices of the HD
affinity for PARP-1 (PARP-1 [10]): nM range
allosteric effect on PARP-1 (HX changes) (PARP-1 R591C [12]): destabilization of the αB and αF helices of the HD
allosteric effect on PARP-1 (HX changes) (PARP-1 [6]): highly localized destabilization of the helical domain (HD)

increase in PARP-1 affinity for DNA relative to no inhibitor (PARP-1 [3]; WT PARP-1): 3.5 fold
PARP-1 retention on SSB-DNA (WT PARP-1): strong PARP-1 retention on a DNA break
PARPi type by allosteric effect (PARP-1 [2]): Type I
PARP-1 release from / retention on a DNA break (PARP-1 D766/770A [11]): still retained on DNA
IC50 (PARP-1 [20]): 2.6 nM
Compound: COC(=O)c1cnc(N2CCN(C(=O)c3ccc(-c4nc5c(C(N)=O)cccc5[nH]4)cc3)CC2)nc1 [UKTT15]
inhibition of ADP-ribosylation activity in cells (PAR levels) [15]: not better than veliparib
PARP-1 dependence of cell killing [16]: required PARP-1 expression
BRCA selectivity of cell killing [17]: killing of the SUM149-BRCA1mut cells at a lower concentration compared to the SUM149PT-BRCA1rev cells
PARP-1 trapping on DNA in cells [18]: increased ability to trap PARP-1 on DNA
allosteric effect on PARP-1 (HX changes) (PARP-1 [6]): profound changes to the HX behavior of PARP-1
killing of CAPAN-1 cells (CAPAN-1 cells): more efficient than veliparib
PARP-1-GFP residence time at sites of UV laser-induced damage [19]: increase in the PARP-1-GFP residence time
